Laboratory results: ChEMBL document CHEMBL4251567 (Eur J Med Chem, 2018)

Key:
[1] = target: Histone deacetylase 3 (Homo sapiens) (UniProt O15379); assay: Inhibition of HDAC3 in human HeLa-S3 cell lysates assessed as remaining activity at 1 x 10^-6 M preincubated for 15 mins followed by HDAC-Glo substrate addition measured after 30 to 40 mins by […] relative to control
Summary of the method: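 Antibody-capture (ELISA-type) assay: HDAC antibody coated in carbonate/bicarbonate buffer pH 9.4, wells blocked with 5% milk in TBST. HeLa-S3 lysate added at 1 mg/mL for HDAC3, 1 h at 4 °C, then washed. Inhibitor in DMSO preincubated 15 min at RT in HDAC-Glo buffer. HDAC-Glo reagent added, luminescence read after 30-40 min. Concentrations are final. Background = no-antibody well; activity given as % of DMSO control.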

[2] = target: T1, Protein deacetylase HDAC6 (Homo sapiens) (UniProt Q9UBN7); assay: Inhibition of HDAC6 in human U937 cells assessed as increase in acetyl-alpha-tubulin levels after 18 hrs by Western blot method; format: cell-based
T1 sequence (whole entry): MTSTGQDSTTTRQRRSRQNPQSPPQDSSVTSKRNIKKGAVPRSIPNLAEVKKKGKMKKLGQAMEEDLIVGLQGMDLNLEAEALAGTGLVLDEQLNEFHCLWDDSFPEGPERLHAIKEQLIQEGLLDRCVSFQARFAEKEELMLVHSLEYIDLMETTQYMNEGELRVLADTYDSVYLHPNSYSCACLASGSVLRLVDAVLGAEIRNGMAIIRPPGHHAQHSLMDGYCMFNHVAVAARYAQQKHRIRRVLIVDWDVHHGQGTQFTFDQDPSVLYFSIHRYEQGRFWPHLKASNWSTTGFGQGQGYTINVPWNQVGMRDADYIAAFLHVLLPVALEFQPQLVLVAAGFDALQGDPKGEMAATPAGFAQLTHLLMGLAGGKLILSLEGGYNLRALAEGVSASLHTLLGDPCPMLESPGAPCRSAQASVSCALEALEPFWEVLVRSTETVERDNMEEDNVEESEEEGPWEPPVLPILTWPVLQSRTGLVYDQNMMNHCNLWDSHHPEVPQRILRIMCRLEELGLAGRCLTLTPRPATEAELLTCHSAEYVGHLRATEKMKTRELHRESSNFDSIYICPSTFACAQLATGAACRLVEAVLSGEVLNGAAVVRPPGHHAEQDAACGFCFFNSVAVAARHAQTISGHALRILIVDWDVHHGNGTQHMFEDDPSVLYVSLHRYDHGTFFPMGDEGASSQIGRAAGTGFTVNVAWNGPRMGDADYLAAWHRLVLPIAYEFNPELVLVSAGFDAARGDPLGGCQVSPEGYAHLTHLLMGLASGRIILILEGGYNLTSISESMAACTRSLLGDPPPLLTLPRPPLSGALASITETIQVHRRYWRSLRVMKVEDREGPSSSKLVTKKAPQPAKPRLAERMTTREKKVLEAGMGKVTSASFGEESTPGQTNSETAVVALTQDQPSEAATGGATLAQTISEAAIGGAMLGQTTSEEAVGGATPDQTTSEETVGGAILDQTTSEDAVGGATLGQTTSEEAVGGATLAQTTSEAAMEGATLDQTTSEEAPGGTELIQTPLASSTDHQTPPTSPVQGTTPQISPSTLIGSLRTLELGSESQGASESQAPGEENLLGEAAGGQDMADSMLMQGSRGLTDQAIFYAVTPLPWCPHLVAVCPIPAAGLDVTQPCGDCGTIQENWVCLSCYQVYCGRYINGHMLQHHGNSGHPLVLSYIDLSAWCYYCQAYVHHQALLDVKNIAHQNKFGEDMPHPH
Summary of the method: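 U937 cells (10^6/well in RPMI-1640 with 10% FCS) treated 18 h at 37 °C, 5% CO2 with inhibitor or DMSO (1% final). Lysates separated on 16% SDS-PAGE and blotted to PVDF. Probed with anti-acetyl-α-tubulin(Lys40) and anti-acetyl-H3(Lys9), GAPDH as load control; ECL detection. Blots representative of three trials.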

[3] = target: Histone deacetylase 1 (Homo sapiens) (UniProt Q13547); assay: Inhibition of HDAC1 in human HeLa-S3 cell lysates assessed as remaining activity at 1.25 uM preincubated for 15 mins followed by HDAC-Glo substrate addition measured after 30 to 40 mins by […] relative to control
Chain of Histone deacetylase 1 (Homo sapiens) (Q13547 whole entry): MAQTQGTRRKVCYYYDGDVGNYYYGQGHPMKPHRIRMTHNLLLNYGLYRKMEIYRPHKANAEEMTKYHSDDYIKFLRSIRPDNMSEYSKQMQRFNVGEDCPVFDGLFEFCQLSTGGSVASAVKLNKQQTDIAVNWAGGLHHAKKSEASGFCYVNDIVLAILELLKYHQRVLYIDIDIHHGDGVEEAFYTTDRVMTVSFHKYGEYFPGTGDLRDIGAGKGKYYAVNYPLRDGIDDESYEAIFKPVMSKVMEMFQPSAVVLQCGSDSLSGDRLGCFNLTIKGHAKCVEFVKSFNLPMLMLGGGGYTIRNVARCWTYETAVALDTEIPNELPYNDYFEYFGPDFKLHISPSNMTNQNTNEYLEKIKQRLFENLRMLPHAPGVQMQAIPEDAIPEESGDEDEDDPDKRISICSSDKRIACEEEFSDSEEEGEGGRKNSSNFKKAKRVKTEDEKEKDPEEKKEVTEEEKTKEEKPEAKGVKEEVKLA
Summary of the method: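 HDAC1 was captured from HeLa-S3 lysate (100 μg/mL) onto wells precoated with anti-HDAC1 antibody (10 μg/mL, carbonate buffer pH 9.4) and milk-blocked, 1 h at 4 °C, then washed. Inhibitor in DMSO was added in HDAC-Glo buffer for 15 min at room temperature. HDAC-Glo reagent was added and luminescence read after 30-40 min. Concentrations are final. No-antibody background subtracted; % of DMSO control.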

Chain of Histone deacetylase 3 (Homo sapiens) (O15379 whole entry): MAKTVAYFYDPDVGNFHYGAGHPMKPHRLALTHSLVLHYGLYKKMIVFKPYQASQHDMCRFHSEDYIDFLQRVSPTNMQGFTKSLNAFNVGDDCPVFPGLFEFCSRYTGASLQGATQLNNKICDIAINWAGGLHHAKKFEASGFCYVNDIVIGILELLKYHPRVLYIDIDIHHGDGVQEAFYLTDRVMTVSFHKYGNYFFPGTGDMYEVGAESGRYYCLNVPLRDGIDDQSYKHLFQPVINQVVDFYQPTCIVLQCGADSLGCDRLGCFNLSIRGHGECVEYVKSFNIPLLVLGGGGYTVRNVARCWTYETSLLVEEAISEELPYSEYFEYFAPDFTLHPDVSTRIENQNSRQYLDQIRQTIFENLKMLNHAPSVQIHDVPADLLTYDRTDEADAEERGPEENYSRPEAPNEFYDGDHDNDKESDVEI

CCC(CCCC(=O)Nc1ccccc1)CCC(=O)NO (stereo not drawn)
Activity [1]: 83%

O=C(CCC(CCCC(=O)Nc1ccccc1)Cc1ccccc1)NO (racemic)
inhibition [2]: Dose-dependent effect

CCCCCCC(CCCC(=O)Nc1ccccc1)CCC(=O)NO (stereo not drawn)
Activity [3]: 97%
